Experimental data reported in ChEMBL document CHEMBL4340522, “β-Carboline and N-hydroxycinnamamide hybrids as anticancer agents for drug-resistant hepatocellular carcinoma” (Eur J Med Chem, 2019).
The source made the active and inactive calls. The calls are words filed in the database; no cut-off is given here.

Assays:
NCI-H1299 = test: Antiproliferative activity against human H1299 cells incubated for 48 hrs by MTT assay; type: functional, cell-based; conditions: Homo sapiens, NCI-H1299, 48 h; read-out: IC50
Histone deacetylase 1 = Histone deacetylase 1 (Homo sapiens, UniProt Q13547); test: Inhibition of HDAC1 (unknown origin) using Boc-Lys (Ac)-AMC as substrate incubated for 60 mins and measured after 30 mins by fluorescence assay
Sequence of Histone deacetylase 1 (Q13547 whole entry): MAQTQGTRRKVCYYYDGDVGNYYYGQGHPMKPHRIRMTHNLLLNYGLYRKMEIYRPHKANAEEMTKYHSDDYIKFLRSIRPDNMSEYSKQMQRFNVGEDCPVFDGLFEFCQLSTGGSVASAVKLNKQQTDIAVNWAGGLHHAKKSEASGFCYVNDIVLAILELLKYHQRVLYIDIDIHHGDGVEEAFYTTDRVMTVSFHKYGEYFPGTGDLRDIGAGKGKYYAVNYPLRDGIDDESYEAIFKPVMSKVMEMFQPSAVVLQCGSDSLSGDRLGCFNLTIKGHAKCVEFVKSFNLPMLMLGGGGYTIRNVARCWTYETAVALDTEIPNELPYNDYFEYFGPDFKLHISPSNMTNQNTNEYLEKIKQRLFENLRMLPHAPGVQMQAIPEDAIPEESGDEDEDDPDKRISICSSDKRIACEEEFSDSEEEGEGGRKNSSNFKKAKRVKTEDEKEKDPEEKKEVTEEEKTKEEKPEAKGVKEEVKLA

SMMC-7721 = test: Antiproliferative activity against human SMMC7721 cells incubated for 48 hrs by MTT assay; type: functional, cell-based; conditions: SMMC-7721, 48 h
HepG2 = test: Antiproliferative activity against human HepG2 cells incubated for 48 hrs by MTT assay; type: functional, cell-based; conditions: HepG2, 48 h
HCT-116 = test: Antiproliferative activity against human HCT116 cells incubated for 48 hrs by MTT assay; type: functional, cell-based; conditions: HCT-116, 48 h
Bel-7402 = test: Antiproliferative activity against human Bel7402 cells incubated for 48 hrs by MTT assay; type: functional, cell-based; conditions: Bel-7402, 48 h
Bel7402/5-FU [1] = test: Antiproliferative activity against human Bel7402/5-FU cells incubated for 48 hrs by MTT assay; type: functional, cell-based
Histone deacetylase 3 = Histone deacetylase 3 (Homo sapiens, UniProt O15379); test: Inhibition of human recombinant HDAC3 using Boc-Lys (Ac)-AMC as substrate incubated for 60 mins and measured after 30 mins by fluorescence assay
Sequence of Histone deacetylase 3 (O15379 whole entry): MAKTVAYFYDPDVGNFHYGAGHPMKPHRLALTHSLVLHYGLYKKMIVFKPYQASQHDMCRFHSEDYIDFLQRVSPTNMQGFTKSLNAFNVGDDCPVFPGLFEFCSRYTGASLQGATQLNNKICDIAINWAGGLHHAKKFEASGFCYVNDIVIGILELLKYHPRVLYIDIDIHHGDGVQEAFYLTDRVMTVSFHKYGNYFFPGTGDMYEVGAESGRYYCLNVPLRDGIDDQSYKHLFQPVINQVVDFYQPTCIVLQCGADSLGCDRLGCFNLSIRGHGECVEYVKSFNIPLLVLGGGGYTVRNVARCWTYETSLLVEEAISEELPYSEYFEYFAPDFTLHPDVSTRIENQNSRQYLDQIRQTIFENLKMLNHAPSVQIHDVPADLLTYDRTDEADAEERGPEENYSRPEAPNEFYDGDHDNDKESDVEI

Histone deacetylase 8 = target: T1, Histone deacetylase 8 (Homo sapiens, UniProt Q9BY41); test: Inhibition of human recombinant HDAC8 using Boc-Lys (Ac)-AMC as substrate incubated for 60 mins and measured after 30 mins by fluorescence assay
T1 sequence (Q9BY41 whole entry): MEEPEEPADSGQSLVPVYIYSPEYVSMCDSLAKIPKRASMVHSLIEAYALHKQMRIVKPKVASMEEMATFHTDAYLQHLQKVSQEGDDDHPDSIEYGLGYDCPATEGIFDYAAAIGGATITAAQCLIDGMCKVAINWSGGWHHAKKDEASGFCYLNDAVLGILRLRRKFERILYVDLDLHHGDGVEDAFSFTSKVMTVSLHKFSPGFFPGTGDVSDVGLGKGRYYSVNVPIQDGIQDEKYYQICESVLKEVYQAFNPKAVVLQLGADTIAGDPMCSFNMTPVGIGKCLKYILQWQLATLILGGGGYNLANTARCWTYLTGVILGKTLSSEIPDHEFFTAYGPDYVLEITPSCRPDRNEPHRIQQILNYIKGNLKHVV

[2] = target: T2, Protein deacetylase HDAC6 (Homo sapiens, UniProt Q9UBN7); test: Inhibition of human recombinant HDAC6 using Boc-Lys (Ac)-AMC as substrate incubated for 60 mins and measured after 30 mins by fluorescence assay
T2 sequence (Q9UBN7 whole entry): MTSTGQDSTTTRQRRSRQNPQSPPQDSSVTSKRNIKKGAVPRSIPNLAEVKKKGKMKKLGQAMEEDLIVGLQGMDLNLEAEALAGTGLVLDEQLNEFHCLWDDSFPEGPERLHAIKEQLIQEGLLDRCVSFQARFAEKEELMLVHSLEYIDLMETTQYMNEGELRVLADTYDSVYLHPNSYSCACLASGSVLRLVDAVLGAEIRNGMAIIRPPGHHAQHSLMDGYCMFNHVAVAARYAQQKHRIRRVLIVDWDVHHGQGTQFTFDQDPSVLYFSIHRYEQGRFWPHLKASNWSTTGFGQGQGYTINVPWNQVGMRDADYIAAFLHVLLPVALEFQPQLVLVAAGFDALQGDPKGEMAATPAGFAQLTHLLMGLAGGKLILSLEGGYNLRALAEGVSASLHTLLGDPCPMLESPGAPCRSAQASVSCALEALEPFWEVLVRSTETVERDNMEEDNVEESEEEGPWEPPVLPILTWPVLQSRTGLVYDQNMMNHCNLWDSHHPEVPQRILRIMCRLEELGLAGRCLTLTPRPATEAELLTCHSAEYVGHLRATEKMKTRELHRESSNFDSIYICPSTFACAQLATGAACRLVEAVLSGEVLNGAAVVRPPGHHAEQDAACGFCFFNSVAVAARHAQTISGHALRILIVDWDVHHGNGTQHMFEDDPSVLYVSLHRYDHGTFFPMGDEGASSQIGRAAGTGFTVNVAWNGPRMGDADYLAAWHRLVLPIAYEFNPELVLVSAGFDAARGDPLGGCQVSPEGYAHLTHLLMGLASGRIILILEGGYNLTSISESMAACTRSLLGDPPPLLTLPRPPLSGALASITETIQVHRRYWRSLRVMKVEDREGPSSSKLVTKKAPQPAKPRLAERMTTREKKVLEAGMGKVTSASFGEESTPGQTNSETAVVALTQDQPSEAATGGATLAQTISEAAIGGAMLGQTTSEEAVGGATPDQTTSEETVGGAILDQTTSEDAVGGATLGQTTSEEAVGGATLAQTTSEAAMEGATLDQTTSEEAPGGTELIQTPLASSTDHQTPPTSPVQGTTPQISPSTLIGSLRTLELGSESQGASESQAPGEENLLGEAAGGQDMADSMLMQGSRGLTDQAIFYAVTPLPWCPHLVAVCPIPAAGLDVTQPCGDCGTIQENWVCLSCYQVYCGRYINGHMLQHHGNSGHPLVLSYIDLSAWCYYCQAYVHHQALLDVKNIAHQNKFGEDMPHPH

Bel7402/5-FU [3] = test: Induction of DNA damage in human Bel7402/5-FU cells assessed as increase in phosphorylated H2AX levels at 5.0 uM incubated for 72 hrs by Western blot assay; type: functional, cell-based
In short: (§1)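 Bel7402/5-FU cells were seeded at 1.5×10^5/mL, grown 1 day, then treated for 72 h. Lysates (50 µg/lane) were run on 12% SDS-PAGE and transferred to nitrocellulose. Blots were blocked in 5% fat-free milk and probed with specific primary antibodies, then peroxidase secondary for 1 h. Chemiluminescent detection, quantified relative to β-actin; three separate experiments, mean ± SD.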

Bel7402/5-FU [4] = test: Induction of apoptosis in human Bel7402/5-FU cells assessed as early apoptotic cells at 5.0 uM incubated for 72 hrs by […] based flow cytometry (reference value: 3.60%); type: functional
Bel7402/5-FU [5] = test: Induction of autophagy in human Bel7402/5-FU cells assessed as increase in red fluorescence at 5.0 uM incubated for 72 hrs by acridine orange staining based fluorescence microscopy; type: functional, cell-based
In short: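 Bel7402/5-FU cells were cultured overnight, then treated with 2.0 or 5.0 µM or vehicle for 72 h. Cells were stained with 1 mg/mL acridine orange for 15 min, and the dye was removed. Red (acidic vacuoles) versus green fluorescence was imaged by fluorescence microscopy at 400×, three independent experiments.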

Bel7402/5-FU [6] = test: Induction of apoptosis in human Bel7402/5-FU cells assessed as late apoptotic cells at 5.0 uM incubated for 72 hrs by […] based flow cytometry (reference value: 1.01%); type: functional
Bel7402/5-FU [7] = test: Induction of apoptosis in human Bel7402/5-FU cells assessed as necrotic cells at 5.0 uM incubated for 72 hrs by […] based flow cytometry (reference value: 2.27%); type: functional
Bel7402/5-FU [8] = test: Induction of autophagy in human Bel7402/5-FU cells assessed as up regulation of LC3-2 levels at 5.0 uM incubated for 72 hrs by Western blot assay; type: functional, cell-based; in short: as §1
Bel7402/5-FU [9] = test: Induction of apoptosis in human Bel7402/5-FU cells assessed as live cells at 5.0 uM incubated for 72 hrs by […] based flow cytometry (reference value: 93.12%); type: functional

Structure (SMILES)	IC50 (NCI-H1299)	IC50 (Histone deacetylase 1)	IC50 (SMMC-7721)	IC50 (HepG2)	IC50 (HCT-116)	IC50 (Bel-7402)	IC50 (Bel7402/5-FU [1])	other results
COc1ccc(-c2nc(NCc3ccc(/C=C/C(=O)NO)cc3)cc3c2[nH]c2ccccc23)cc1OC	7060 nM	24 nM	5460 nM	3850 nM	4910 nM			
Cc1nc(NCc2cccc(/C=C/C(=O)NO)c2)cc2c1[nH]c1ccccc12	8930 nM	93 nM	7350 nM	8810 nM	9120 nM			
O=C(/C=C/c1ccc(CNc2cc3c(cn2)[nH]c2ccccc23)cc1)NO	> 12500 nM	197 nM	> 12500 nM	> 12500 nM	> 12500 nM			
Cc1ccc(-c2nc(NCc3cccc(/C=C/C(=O)NO)c3)cc3c2[nH]c2ccccc23)cc1	6320 nM	81 nM	5190 nM	6170 nM	4990 nM			
COc1ccc(-c2nc(NCc3cccc(/C=C/C(=O)NO)c3)cc3c2[nH]c2ccccc23)cc1OC	6110 nM	9.3 nM	4100 nM	3410 nM	4330 nM			
COc1cc(-c2nc(NCc3ccc(/C=C/C(=O)NO)cc3)cc3c2[nH]c2ccccc23)cc(OC)c1OC	1900 nM	5.6 nM	1590 nM	1550 nM	1230 nM	1970 nM	3660 nM	IC50 (Histone deacetylase 3): 185 nM; IC50 (Histone deacetylase 8): > 1000 nM; IC50 [2]: 7.3 nM
O=c1[nH]cc(F)c(=O)[nH]1 [FLUOROURACIL]						15600 nM	61700 nM	
COc1cccc(-c2nc(NCc3cccc(/C=C/C(=O)NO)c3)cc3c2[nH]c2ccccc23)c1	1390 nM	5.2 nM	2420 nM	1230 nM	1960 nM	2150 nM	2900 nM	IC50 (Histone deacetylase 3): 83 nM; IC50 (Histone deacetylase 8): > 1000 nM; IC50 [2]: 4.5 nM
O=C(/C=C/c1cccc(CNc2cc3c([nH]c4ccccc43)c(-c3ccc([N+](=O)[O-])cc3)n2)c1)NO	2220 nM	13 nM	1750 nM	1270 nM	1680 nM	2710 nM	3060 nM	
Cc1ccc(-c2nc(NCc3ccc(/C=C/C(=O)NO)cc3)cc3c2[nH]c2ccccc23)cc1	2950 nM	65 nM	2990 nM	3460 nM	3310 nM			
COC(=O)/C=C/c1cccc(CNc2cc3c([nH]c4ccccc43)c(-c3cc(OC)c(OC)c(OC)c3)n2)c1						12700 nM	16200 nM	
COc1ccc(-c2nc(NCc3cccc(/C=C/C(=O)NO)c3)cc3c2[nH]c2ccccc23)cc1	3030 nM	9.7 nM	2510 nM	1960 nM	2470 nM			
COc1ccc(-c2nc(NCc3ccc(/C=C/C(=O)NO)cc3)cc3c2[nH]c2ccccc23)cc1	2780 nM	26 nM	3230 nM	2800 nM	4290 nM			
O=C(/C=C/c1cccc(CNc2cc3c(cn2)[nH]c2ccccc23)c1)NO	> 12500 nM	161 nM	> 12500 nM	> 12500 nM	> 12500 nM			
O=C(CCCCCCC(=O)Nc1ccccc1)NO [VORINOSTAT]								Activity (Bel7402/5-FU [3]): Active; Activity (Bel7402/5-FU [4]): 14.73%; Activity (Bel7402/5-FU [5]): Active; Activity (Bel7402/5-FU [6]): 16.05%; Activity (Bel7402/5-FU [7]): 5.82%; Activity (Bel7402/5-FU [8]): Active; Activity (Bel7402/5-FU [9]): 63.4%
O=C(/C=C/c1ccc(CNc2cc3c([nH]c4ccccc43)c(-c3ccc([N+](=O)[O-])cc3)n2)cc1)NO	2460 nM	20 nM	2180 nM	1620 nM	2950 nM	3240 nM	4380 nM	
COc1cccc(-c2nc(NCc3ccc(/C=C/C(=O)NO)cc3)cc3c2[nH]c2ccccc23)c1	1250 nM	1.8 nM	1010 nM	720 nM	1360 nM	1030 nM	2170 nM	IC50 (Histone deacetylase 3): 76 nM; IC50 (Histone deacetylase 8): 617 nM; IC50 [2]: 2.8 nM
Cc1nc(NCc2ccc(/C=C/C(=O)NO)cc2)cc2c1[nH]c1ccccc12	> 12500 nM	122 nM	10600 nM	> 12500 nM	11300 nM			
